Reference: ChEMBL document CHEMBL4145497, “Discovery of 2-aminothiazolyl berberine derivatives as effectively antibacterial agents toward clinically drug-resistant Gram-negative Acinetobacter baumanii” (Eur J Med Chem, 2018)
Converted amounts (≈) assume the structure as drawn. The source made the active and inactive calls. The rule behind the calls is not given here.

What was measured:
Aspergillus flavus [1] = assay: Potency index, ratio of fluconazole MIC to compound MIC for antibacterial activity against Aspergillus flavus ATCC 204304; type: functional
Micrococcus luteus [2] = assay: Antibacterial activity against Micrococcus luteus ATCC 4698 after 18 to 24 hrs by CLSI two fold serial dilution method; type: functional
Enterococcus faecalis [3] = assay: Additive antibacterial activity against drug-resistant Enterococcus faecalis assessed as FIC index in presence of norfloxacin by two fold dilution checkerboard method; type: functional
Staphylococcus aureus [4] = assay: Antibacterial activity against methicillin-resistant Staphylococcus aureus N315 after 18 to 24 hrs by CLSI two fold serial dilution method; type: functional
Pseudomonas aeruginosa [5] = assay: Antibacterial activity against drug-resistant Pseudomonas aeruginosa after 18 to 24 hrs in presence of norfloxacin by two fold dilution checkerboard method; type: functional
Escherichia coli [6] = assay: Synergistic antibacterial activity against drug-resistant Escherichia coli assessed as FIC index in presence of norfloxacin by two fold dilution checkerboard method; type: functional
Staphylococcus aureus [7] = assay: Antibacterial activity against methicillin-resistant Staphylococcus aureus N315 after 18 to 24 hrs in presence of norfloxacin by two fold dilution checkerboard method; type: functional
DNA [8] = assay: Induction of drug-resistant Acinetobacter baumanii DNA cleavage at 50 uM after 6 hrs by ethidium bromide staining based agarose gel electrophoresis method; type: nucleic-acid assay; settings: Acinetobacter baumannii
Method in brief: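 Spin-column-isolated genomic DNA from drug-resistant A. baumanii (1.31×10^-6 mol/L) was incubated with compound (50 μM) in 50 mM Tris-HCl/50 mM NaCl, pH 7.4, at 37 °C for 6 h. Agarose gel electrophoresis was run against DNA-alone and DNA-plus-buffer lanes.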

Escherichia coli [9] = assay: Antibacterial activity against drug-resistant Escherichia coli after 18 to 24 hrs in presence of norfloxacin by two fold dilution checkerboard method; type: functional
Staphylococcus aureus [10] = assay: Synergistic antibacterial activity against methicillin-resistant Staphylococcus aureus N315 assessed as FIC index in presence of norfloxacin by two fold dilution checkerboard method; type: functional
Enterococcus faecalis [11] = assay: Antibacterial activity against drug-resistant Enterococcus faecalis after 18 to 24 hrs in presence of norfloxacin by two fold dilution checkerboard method; type: functional
Escherichia coli [12] = assay: Antibacterial activity against Escherichia coli DH52 after 18 to 24 hrs by CLSI two fold serial dilution method; type: functional
Candida albicans = assay: Antifungal activity against Candida albicans ATCC 76615 by CLSI two fold serial dilution method; type: functional
Acinetobacter baumannii [13] = assay: Bactericidal activity against drug-resistant Acinetobacter baumannii assessed as reduction in number of viable bacterial load at 8 nmol/ml with in 2 hrs by time kill assay; type: functional
DNA [14] = assay: Binding affinity to drug-resistant Acinetobacter baumanii DNA assessed as hyperchromic effect up to 2.5 10^-5mol/L by UV-vis spectroscopic analysis; type: nucleic-acid assay; settings: Acinetobacter baumannii
Method in brief: (§1)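 Genomic DNA was isolated from drug-resistant A. baumanii by spin-column extraction after proteinase K lysis at 70 °C. DNA concentration was taken from A260 using ε260 = 6600 L·mol−1·cm−1, expressed as phosphate molarity, and purity was checked by A260/A280 and gel. UV-vis spectra were recorded at a fixed DNA concentration of 8.12×10^-4 mol/L with increasing compound.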

DNA [15] = assay: Binding affinity to drug-resistant Acinetobacter baumanii DNA by UV-vis spectroscopic analysis; type: nucleic-acid assay; settings: Acinetobacter baumannii; method in brief: as §1
Staphylococcus aureus [16] = assay: Ratio of MIC for methicillin-resistant Staphylococcus aureus N315 in absence of norfloxacin to MIC for methicillin-resistant Staphylococcus aureus N315 in presence of norfloxacin; type: functional
Bacillus subtilis = assay: Antibacterial activity against Bacillus subtilis ATCC 21216 after 18 to 24 hrs by CLSI two fold serial dilution method; type: functional
Klebsiella pneumoniae [17] = assay: Synergistic antibacterial activity against drug-resistant Klebsiella pneumoniae assessed as FIC index in presence of norfloxacin by two fold dilution checkerboard method; type: functional
Staphylococcus aureus [18] = assay: Potentiation of norfloxacin-mediated antibacterial activity against methicillin-resistant Staphylococcus aureus N315 assessed as norfloxacin MIC after 18 to 24 hrs by two fold dilution checkerboard method (reference value: 0.03 umol/ml); type: functional
[19] = Aqueous solubility of the compound in phosphate buffer at pH 7.4 after 3 hrs by UV detection assay; type: physicochemical
Method in brief: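 Water solubility measured at physiological pH, with berberine as the control.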

Staphylococcus aureus [20] = assay: Potentiation of norfloxacin-mediated antibacterial activity against methicillin-resistant Staphylococcus aureus N315 after 18 to 24 hrs by two fold dilution checkerboard method relative to control; type: functional
Acinetobacter baumannii [21] = assay: Induction of membrane permeabilization in drug-resistant Acinetobacter baumannii at 0.024 umol/ml incubated for 1 hr measured up to 120 mins by propidium iodide staining-based fluorescence spectra analysis; type: functional, organism-based
Saccharomyces cerevisiae = assay: Antifungal activity against Saccharomyces cerevisiae ATCC 9763 by CLSI two fold serial dilution method; type: functional
Cyberlindnera jadinii = assay: Antifungal activity against Candida utilis ATCC 9950 by CLSI two fold serial dilution method; type: functional; settings: Williopsis jadinii
Pichia norvegensis = assay: Antifungal activity against Candida mycoderma ATCC 96918 by CLSI two fold serial dilution method; type: functional
Klebsiella pneumoniae [22] = assay: Antibacterial activity against drug-resistant Klebsiella pneumoniae after 18 to 24 hrs in presence of norfloxacin by two fold dilution checkerboard method; type: functional
Pseudomonas aeruginosa [23] = assay: Synergistic antibacterial activity against drug-resistant Pseudomonas aeruginosa assessed as FIC index in presence of norfloxacin by two fold dilution checkerboard method; type: functional
[24] = Cytotoxicity against human LO2 cells assessed as cell viability at 1.5625 to 100 ug/ml after 48 hrs by MTT assay relative to control; type: cell-based, L02; settings: read-out: Activity
Method in brief: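 Human hepatocyte LO2 cells exposed to compound across a concentration range for 48 h; viability read by colorimetric MTT assay; standard deviation from three independent experiments.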

Pseudomonas aeruginosa [25] = assay: Antibacterial activity against Pseudomonas aeruginosa ATCC 27853 after 18 to 24 hrs by CLSI two fold serial dilution method; type: functional
Enterococcus faecalis [26] = assay: Potentiation of norfloxacin-mediated antibacterial activity against drug-resistant Enterococcus faecalis assessed as norfloxacin MIC after 18 to 24 hrs by two fold dilution checkerboard method (reference value: 0.8 umol/ml); type: functional
Acinetobacter baumannii [27] = assay: Potentiation of norfloxacin-mediated antibacterial activity against drug-resistant Acinetobacter baumannii assessed as norfloxacin MIC after 18 to 24 hrs by two fold dilution checkerboard method (reference value: 0.8 umol/ml); type: functional
Candida parapsilosis = assay: Antifungal activity against Candida parapsilosis ATCC 22019 by CLSI two fold serial dilution method; type: functional; settings: Lodderomyces parapsilosis
Escherichia coli [28] = assay: Potentiation of norfloxacin-mediated antibacterial activity against drug-resistant Escherichia coli assessed as norfloxacin MIC after 18 to 24 hrs by two fold dilution checkerboard method (reference value: 1.6 umol/ml); type: functional
Pseudomonas aeruginosa [29] = assay: Potentiation of norfloxacin-mediated antibacterial activity against drug-resistant Pseudomonas aeruginosa assessed as norfloxacin MIC after 18 to 24 hrs by two fold dilution checkerboard method (reference value: 1.6 umol/ml); type: functional
Klebsiella pneumoniae [30] = assay: Potentiation of norfloxacin-mediated antibacterial activity against drug-resistant Klebsiella pneumoniae assessed as norfloxacin MIC after 18 to 24 hrs by two fold dilution checkerboard method (reference value: 0.8 umol/ml); type: functional
DNA [31] = assay: Inhibition of neutral red binding to drug-resistant Acinetobacter baumanii DNA up to 2.5 10^-5mol/L by UV-vis spectroscopic analysis; type: nucleic-acid assay; settings: Acinetobacter baumannii
Method in brief: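 Neutral red competition with genomic DNA from drug-resistant A. baumanii, extracted by spin column after proteinase K lysis. UV-vis absorbance near 460 nm was followed as compound concentration increased in the neutral red–DNA system.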

Acinetobacter baumannii [32] = assay: Antibacterial activity against drug-resistant Acinetobacter baumannii after 18 to 24 hrs in presence of norfloxacin by two fold dilution checkerboard method; type: functional
Staphylococcus aureus [33] = assay: Antibacterial activity against Staphylococcus aureus ATCC 25923 after 18 to 24 hrs by CLSI two fold serial dilution method; type: functional
Acinetobacter baumannii [34] = assay: Synergistic antibacterial activity against drug-resistant Acinetobacter baumannii assessed as FIC index in presence of norfloxacin by two fold dilution checkerboard method; type: functional
Aspergillus flavus [35] = assay: Antifungal activity against Aspergillus flavus ATCC 204304 by CLSI two fold serial dilution method; type: functional
Acinetobacter baumannii [36] = assay: Antibacterial activity against drug-resistant Acinetobacter baumannii at 0.7 ug/ml measured 12 hrs post 10 serial passages; type: functional, organism-based
Micrococcus luteus [37] = assay: Potency index, ratio of berberine MIC to compound MIC for antibacterial activity against Micrococcus luteus ATCC 4698; type: functional

CCCCCCOc1c(OC)cc(/C=N/Nc2nccs2)c2c1CN1CCc3cc4c(cc3C1C2)OCO4 (stereo not given)
Ratio (Aspergillus flavus [1]): 14 | MIC (Micrococcus luteus [2]): 60 µM (≈ 32.1 µg/mL) | fractional inhibitory concentration index (FICI) (Enterococcus faecalis [3]): 0.56 | MIC (Staphylococcus aureus [4]): 7 to 30 µM (≈ 3.74 to 16 µg/mL) | MIC (Pseudomonas aeruginosa [5]): 25 µM | fractional inhibitory concentration index (FICI) (Escherichia coli [6]): 0.31 | MIC (Staphylococcus aureus [7]): 7 µM | Activity (DNA [8]): Active | MIC (Escherichia coli [9]): 30 µM | fractional inhibitory concentration index (FICI) (Staphylococcus aureus [10]): 0.5 | MIC (Enterococcus faecalis [11]): 15 µM | MIC (Escherichia coli [12]): 60 µM (≈ 32.1 µg/mL) | MIC (Candida albicans): 30 µM (≈ 16 µg/mL) | Activity (Acinetobacter baumannii [13]): >3 deltalog10CFU/ml | Activity (DNA [14]): Active | K (DNA [15]): 2.54 ×10³ L/mol | Ratio (Staphylococcus aureus [16]): 4 | MIC (Bacillus subtilis): 120 µM (≈ 64.2 µg/mL) | fractional inhibitory concentration index (FICI) (Klebsiella pneumoniae [17]): 0.38 | MIC (Staphylococcus aureus [18]): 6 µM | solubility at 3 h [19]: 1420 µg/mL (≈ 2660 µM) | fold change (FC) (Staphylococcus aureus [20]): 4 | Activity (Acinetobacter baumannii [21]): Active | MIC (Saccharomyces cerevisiae): 60 µM (≈ 32.1 µg/mL) | MIC (Cyberlindnera jadinii): 120 µM (≈ 64.2 µg/mL) | MIC (Pichia norvegensis): 30 µM (≈ 16 µg/mL) | MIC (Klebsiella pneumoniae [22]): 30 µM | fractional inhibitory concentration index (FICI) (Pseudomonas aeruginosa [23]): 0.45 | viability at 48 h [24]: > 70.7% | MIC (Pseudomonas aeruginosa [25]): 60 µM (≈ 32.1 µg/mL) | MIC (Enterococcus faecalis [26]): 50 µM | MIC (Acinetobacter baumannii [27]): 50 µM | MIC (Candida parapsilosis): 4 µM (≈ 2.14 µg/mL) | MIC (Escherichia coli [28]): 100 µM | MIC (Pseudomonas aeruginosa [29]): 50 µM | MIC (Klebsiella pneumoniae [30]): 100 µM | inhibition (DNA [31]): Active | MIC (Acinetobacter baumannii [32]): 0.5 µM | MIC (Staphylococcus aureus [33]): 30 µM (≈ 16 µg/mL) | fractional inhibitory concentration index (FICI) (Acinetobacter baumannii [34]): 0.31 | MIC (Aspergillus flavus [35]): 60 µM (≈ 32.1 µg/mL) | Activity (Acinetobacter baumannii [36]): Active

COc1cc(/C=N/Nc2nccs2)c2c(c1OCc1ccc(F)cc1)CN1CCc3cc4c(cc3C1C2)OCO4 (stereo not given)
MIC (Micrococcus luteus [2]): 60 µM (≈ 33.5 µg/mL) | MIC (Escherichia coli [12]): 460 µM (≈ 257 µg/mL) | MIC (Candida albicans): 230 µM (≈ 128 µg/mL) | MIC (Bacillus subtilis): 230 µM (≈ 128 µg/mL) | solubility at 3 h [19]: 374 to 3190 µg/mL (≈ 669 to 5710 µM) | MIC (Saccharomyces cerevisiae): 460 µM (≈ 257 µg/mL) | MIC (Cyberlindnera jadinii): 230 µM (≈ 128 µg/mL) | MIC (Pichia norvegensis): 120 µM (≈ 67 µg/mL) | MIC (Pseudomonas aeruginosa [25]): 230 µM (≈ 128 µg/mL) | MIC (Candida parapsilosis): 30 µM (≈ 16.8 µg/mL) | Ratio (Micrococcus luteus [37]): 12 | MIC (Staphylococcus aureus [33]): 110 µM (≈ 61.4 µg/mL) | MIC (Aspergillus flavus [35]): 460 µM (≈ 257 µg/mL)
